25 compounds from ChEMBL document CHEMBL1140413, “Synthesis and in vitro evaluation of inhibitors of intestinal cholesterol absorption” (2005) can be followed below.

For the first experiment, the species on record is Oryctolagus cuniculus. Put plainly: Percent inhibition against cholesterol absorption in brush border membrane vesicle using rabbit small intestine at concentration of 6 uM. The format is functional.
Conditions: not given
The essentials:
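Cholesterol uptake into brush border membrane vesicles prepared from rabbit whole small intestine, with membrane receptors left intact. Test compounds at a nominal 6 µM; read-out is % inhibition of cholesterol uptake. Average standard deviations ±3% inhibition.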
The inhibition is the relative decrease from the control value, in per cent. Regarding `O=C(O)[C@H]1O[C@@H](Oc2ccc([C@@H]3[C@@H](CCC(O)c4ccc(F)cc4)C(=O)N3c3ccc(F)cc3)cc2)[C@H](O)[C@H](O)[C@@H]1O` (stereo partly specified), the inhibition was found to be 19%.
Still for that read-out and setting: with `Fc1ccc(N2C[C@H](CCCc3ccccc3)[C@H]2c2ccccc2)cc1` (racemic) the figure was 2%; with `O=C1[C@H](CC[C@H](O)c2ccc(F)cc2)[C@@H](c2ccc(O)cc2)N1c1ccc(F)cc1` [EZETIMIBE], 16%.
On the same count and under the same terms, with `O=C1[C@H](CCCc2ccccc2)[C@@H](c2ccccc2)N1c1ccc(F)cc1` (racemic) the figure was 2%; with `O=C1[C@H](CC[C@H](O)c2ccc(F)cc2)[C@@H](c2ccc(OS(=O)(=O)C[C@@H]3O[C@H](CO)[C@@H](O[C@@H]4O[C@H](CO)[C@@H](O)[C@@H](O)[C@H]4O)[C@@H](O)[C@H]3O)cc2)N1c1ccc(F)cc1`, 41%.
The same measure, in the same setting: to `O=C1[C@H](CC[C@H](O)c2ccc(F)cc2)[C@@H](c2ccc(O[C@@H]3O[C@H](CO)[C@@H](O)[C@@H](O)[C@H]3O)cc2)N1c1ccc(F)cc1` belongs 14%; to `COC1OC(CS(=O)(=O)Oc2ccc(C[C@@H](CCC(O)c3ccc(F)cc3)CNc3ccc(F)cc3)cc2)C(O)C(O)C1O` (stereo partly specified), 3%.
Regarding `CS(=O)(=O)Oc1ccc(C[C@@H](CCC(O)c2ccc(F)cc2)CNc2ccc(F)cc2)cc1` (stereo partly specified), the inhibition is -2%.
On the same count and under the same terms, to `O=C1[C@H](CCC(O)c2ccc(F)cc2)[C@@H](c2ccc(O[C@@H]3O[C@H](CO)[C@@H](O[C@@H]4O[C@H](CO)[C@@H](O)[C@@H](O)[C@H]4O)[C@@H](O)[C@H]3O)cc2)N1c1ccc(F)cc1` (stereo partly specified) belongs 27%; to `CS(=O)(=O)Oc1ccc([C@@H]2[C@@H](CCC(O)c3ccc(F)cc3)CN2c2ccc(F)cc2)cc1` (stereo partly specified), 22%.
On the same count and under the same terms, with `O=S(=O)(CC1OC(CO)C(O)C(O)C1O)Oc1ccc([C@@H]2[C@@H](CCC(O)c3ccc(F)cc3)CN2c2ccc(F)cc2)cc1` (stereo partly specified) the figure was 20%; with `O=C1[C@H](CCC(O)c2ccc(F)cc2)[C@@H](c2ccc(OCC3OC(CO)C(O)C(O)C3O)cc2)N1c1ccc(F)cc1` (stereo partly specified), 15%; with `COC1OC(CS(=O)(=O)Oc2ccc([C@@H]3[C@@H](CCC(O)c4ccc(F)cc4)C(=O)N3c3ccc(F)cc3)cc2)C(O)C(O)C1O` (stereo partly specified), 20%.
Regarding `CO[C@H]1O[C@@H](COc2ccc([C@@H]3[C@@H](CC[C@H](O)c4ccc(F)cc4)C(=O)N3c3ccc(F)cc3)cc2)[C@@H](O)[C@H](O)[C@@H]1O`, the inhibition was 13%.
The same measure, in the same setting: to `O=C1[C@H](CCC(O)c2ccc(F)cc2)[C@@H](c2ccc(OS(=O)(=O)CC3OC(CO)C(O)C(O)C3O)cc2)N1c1ccc(F)cc1` (stereo partly specified) belongs 15%; to `O=C1[C@H](CCC(O)c2ccc(F)cc2)[C@@H](c2ccc(OS(=O)(=O)c3ccccc3)cc2)N1c1ccc(F)cc1` (stereo partly specified), 26%.
On the same count and under the same terms, to `CS(=O)(=O)Oc1ccc([C@@H]2[C@@H](CCC(O)c3ccc(F)cc3)C(=O)N2c2ccc(F)cc2)cc1` (stereo partly specified) belongs 30%.
The same measure, in the same setting: with `O=C1[C@H](CC[C@H](O)c2ccc(F)cc2)[C@@H](c2ccc(OC[C@@H]3O[C@H](CO)[C@@H](O[C@@H]4O[C@H](CO)[C@@H](O)[C@@H](O)[C@H]4O)[C@@H](O)[C@H]3O)cc2)N1c1ccc(F)cc1` the figure was 28%; with `COC1OC(CS(=O)(=O)Oc2ccc([C@@H]3[C@@H](CCCc4ccc(F)cc4)CN3c3ccc(F)cc3)cc2)C(O)C(O)C1O` (stereo partly specified), 4%; with `O=C1[C@H](CCCc2ccc(F)cc2)[C@@H](c2ccc(OS(=O)(=O)C[C@@H]3O[C@H](CO)[C@@H](O[C@@H]4O[C@H](CO)[C@@H](O)[C@@H](O)[C@H]4O)[C@@H](O)[C@H]3O)cc2)N1c1ccc(F)cc1`, 10%.
On to `O=S(=O)(Oc1ccc([C@@H]2[C@@H](CCC(O)c3ccc(F)cc3)CN2c2ccc(F)cc2)cc1)c1ccccc1` (stereo partly specified), for which the inhibition amounted to 19%.
On the same count and under the same terms, to `O=C1[C@H](CCCc2ccc(F)cc2)[C@@H](c2ccc(O[C@@H]3O[C@H](CO)[C@@H](O[C@@H]4O[C@H](CO)[C@@H](O)[C@@H](O)[C@H]4O)[C@@H](O)[C@H]3O)cc2)N1c1ccc(F)cc1` belongs 3%.
Same read-out and setting: with `COC1OC(CS(=O)(=O)Oc2ccc([C@@H]3[C@@H](CCC(O)c4ccc(F)cc4)CN3c3ccc(F)cc3)cc2)C(O)C(O)C1O` (stereo partly specified) the figure was 27%; with `CC(C)(C)Oc1ccc([C@@H]2[C@@H](CCC(O)c3ccc(F)cc3)C(=O)N2c2ccc(F)cc2)cc1` (stereo partly specified), 10%.

For the next experiment, the system named is Cricetinae gen. sp. Put plainly: Effective dose required for reduction of liver cholesterol ester using 7-day cholesterol-fed hamster model. The format is functional. The settings on record: 168 h.
What is called ED50 is the midpoint of the dose-response relation. In the case of `O=C1[C@H](CC[C@H](O)c2ccc(F)cc2)[C@@H](c2ccc(O)cc2)N1c1ccc(F)cc1` [EZETIMIBE], the 50% effect level (ED50) was put at a dose of 0.04 mg/kg/day.
Same read-out and setting: to `COc1ccc([C@@H]2[C@@H](CCCc3ccccc3)C(=O)N2c2ccc(OC)cc2)cc1` [SCH-48461] belongs 2.2 mg/kg/day.
